NPY-Y1 antag = antagonists of human neuropeptide Y receptor Y1 | P25929 | HEK293-CNG Y1 cells, membrane potential fluorescence; NPY at EC95, then isoproterenol | inhibition, % at 3.6 µM | 200,000 tested, 1% active;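 active means inhibition above the campaign mean inhibition of all tested compounds plus 3 SD, cut at about 20% in these data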;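 further: 0% = DMSO wells given NPY plus isoproterenol and 100% = isoproterenol alone without NPY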
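material = HEK293 cells with Y1 receptor plus CNG channel | also added = NPY 25 nM then isoproterenol 1 µM plus Ro 20-1724 25 µM | schedule = dye 3 h, compound 60 min room temperature, stimulation 45 min | measured by = membrane potential fluorescence | benchmarks = high control isoproterenol alone, low control NPY with isoproterenol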
NPY-Y1 PAM-ag = potentiates or activates human NPY-Y1 receptor | P25929 | NPY-Y1 expressing cells, potentiator/agonist activation | activation, % at 3.6 µM | 220,000 tested, 0.37% active | AID 1304; in the data active means activation above about 33%, passing the limit was not always enough;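 further: cells stimulated with NPY at EC10 then isoproterenol at EC100; 0% = low agonist plus stimulus and 100% = saturating agonist plus stimulus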
b-catenin transl = alters nuclear translocation of beta-catenin in HeLa cells; immunofluorescence imaging; nuclear translocation activity, % at 5 µM; 190,000 tested, 0.3% active; AID 1665;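 active means nuclear translocation activity above 50% at 5 µM, with a well cell count of 50 or more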;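 further: per-cell ratio of nuclear to cytoplasmic median beta-catenin stain intensity; plate controls were DMSO negative control for no effect and GSK-3 inhibitor IX positive control for full effect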
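Test system: HeLa cells, endogenous beta-catenin; Compound: single 5 µM dose plus 0.02–20 µM confirmation series; Times: compound exposure 24 h at 37°C; Signal: fluorescence imaging of beta-catenin antibody stain plus DAPI; Read-out: % activation, nuclear-to-cytoplasmic median beta-catenin signal ratio per cell.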
NPY-Y2 PAM-ag = potentiators or agonists of human neuropeptide Y receptor Y2; activation, % at 3.6 µM; cells expressing NPY-Y2, potentiator/agonist read-out; AID 1359; 220,000 tested, 0.45% active; P49146; in the data active means activation above about 27%;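 further: cells stimulated with NPY near EC25 plus isoproterenol at EC100; 0% = vehicle plus submaximal agonist and 100% = vehicle plus saturating agonist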
Target sequence (P49146 whole entry, looked up): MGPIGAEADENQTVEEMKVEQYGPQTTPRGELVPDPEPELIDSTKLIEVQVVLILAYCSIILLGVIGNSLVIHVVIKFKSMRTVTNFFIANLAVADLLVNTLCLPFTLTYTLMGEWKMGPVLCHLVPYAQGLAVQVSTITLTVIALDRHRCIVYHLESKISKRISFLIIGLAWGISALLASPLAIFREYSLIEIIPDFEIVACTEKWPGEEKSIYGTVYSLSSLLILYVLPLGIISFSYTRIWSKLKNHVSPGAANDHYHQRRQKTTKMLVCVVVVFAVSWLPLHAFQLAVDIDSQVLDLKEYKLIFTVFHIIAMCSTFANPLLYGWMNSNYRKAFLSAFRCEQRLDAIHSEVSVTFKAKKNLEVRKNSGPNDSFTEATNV
NPY-Y2 antag = antagonists of human neuropeptide Y receptor Y2 | P49146 | NPY-Y2 expressing cells, antagonist mode | inhibition, % at 2.7 µM | 140,000 tested, 0.99% active; in the data active means inhibition above about 17%;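 further: 0% = vehicle with agonist challenge and 100% = reference antagonist with challenge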
MT stabilize HCS = stabilizes microtubules in HeLa cells; HeLa tubulin immunostaining HCS, 24 h; share of cells brighter than vehicle mean+2SD; % tubulin-high responders, % at 10 µM; 200,000 tested, 0.83% active; AID 2205;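 active means plate Z-score above 3 for both tubulin-high and condensed-nucleus cell shares, with cell loss under 80%, at 10 µM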;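 further: anti alpha tubulin signal scored within the nucleus-defined area of each cell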
* marks the source's active call; other numbers are inactive results; · = no result given. Sampled rows, rich in hits. Any-hit rate of the full collection: about 2.6%.

SMILES	NPY-Y1 antag	NPY-Y1 PAM-ag	b-catenin transl	NPY-Y2 PAM-ag	NPY-Y2 antag	MT stabilize HCS
CC(C)(C)n1ncc2c(=O)n(CC(=O)NCc3ccc(F)cc3)cnc21	-0.7	0.2	-0.4	-1.0	1.1	47.0*
CCCC(=O)c1c(NC(C)C)cc(C)oc1=O	-4.4	13.9	-2.7	0.9	-0.9	3.0
CC(C)(C)n1ncc2c(=O)n(CC(=O)NCc3ccco3)cnc21	4.0	3.4	-0.6	7.1	2.7	4.0
C1CCN(c2nc(N3CCCCC3)nc(N3CCNCC3)n2)CC1	-26.4	102.9*	-3.4	95.5*	5.5	2.1
Cc1cccc(CSc2ncnc3nc[nH]c23)c1	5.3	2.7	-1.8	-15.6	7.7	3.1
COC(=O)c1cc2ccsc2n1CC(=O)Nc1cc(Cl)ccc1OC	5.0	-6.0	·	-4.8	4.1	30.0*
CCOC(=O)c1c(C)[nH]c(C(=O)C(C)Cl)c1C (centres undefined)	1.6	3.8	1.1	-12.9	·	4.6
Cc1ccc2[nH]c(-c3ccccc3)cc(=O)c2c1	10.7	-8.2	92.9*	-23.8	6.1	43.0*
O=C(Nc1ccccc1Br)C1CC(=O)N(c2ccc3c4c(cccc24)CC3)C1 (centres undefined)	0.2	-4.9	4.4	-11.0	3.0	37.7*
CCC(C)(C)NC(=O)C(c1ccccc1)N(Cc1cccs1)C(=O)Cn1nnc2ccccc21 (centres undefined)	135.9*	-327.8	·	-186.9	133.0*	5.7
C=CCCC(=O)Nc1nc(C)c(-c2csc(Nc3cc(OC)ccc3OC)n2)s1	-9.0	22.6	70.2*	6.5	0.2	31.0*
Cc1cccn2c(CNCC3(c4ccccc4)CCCC3)c(C(=O)N3CCOCC3)nc12	20.3*	8.4	-0.3	11.8	·	1.5
O=C(c1cc([N+](=O)[O-])ccc1N1CCCCC1)N1CCc2ccccc21	9.0	-13.8	0.2	4.9	13.6	17.3*
c1ccc(CSc2nc3ccccc3[nH]2)cc1	·	4.5	-0.7	-0.2	·	·
COc1ccc(-n2cc(CNCCCN3CCCC3=O)c(-c3ccccc3Cl)n2)cc1	20.5*	-1.5	1.6	-6.6	·	2.8
O=C(COC(=O)[C@@H]1CC(O)CN1S(=O)(=O)c1ccc2c(c1)OCCO2)Nc1ccccc1F (some centres undefined)	0.7	13.8	1.2	1.9	·	1.1
Cc1[nH]c2ccccc2c1/C=N/Nc1ccccc1[N+](=O)[O-]	-28.6	106.9*	-4.5	101.4*	·	6.9
O=c1c2c3c(sc2nc(NCCO)n1CCc1ccccc1)CCCCC3	-2.5	-4.9	31.6	4.4	-3.7	19.2*
CCC1(c2ccc(F)cc2)NC(=O)N(CC(=O)Nc2ccc(C)c(S(=O)(=O)N3CCOCC3)c2)C1=O (centres undefined)	-2.1	7.5	-1.7	12.4	·	4.2
COc1ccc2c(c1)nc(N)n2Cc1ccccc1	7.6	-4.6	·	1.4	2.8	4.2
O=C(COc1ccc([N+](=O)[O-])cc1)Nc1ccc2c(c1)OCO2	5.8	2.1	0.1	0.1	·	12.0*
COc1cccc(C2=CC(c3cccs3)n3nnnc3N2)c1 (centres undefined)	17.2	-4.4	1.4	3.4	9.8	33.4*
O=C1/C(=C/c2ccccc2)Nc2ccccc21	16.2	40.9	-0.1	6.7	10.1	2.3
COc1ccccc1N(CC(O)Cn1c(C)nc2ccccc21)S(=O)(=O)c1ccccc1 (centres undefined)	-0.6	-20.0	-2.5	-1.2	4.2	3.3
COc1ccc(N(C(=O)COc2ccc(C)cc2)S(=O)(=O)c2ccc(C)cc2)cc1	7.2	6.7	-0.1	-6.6	4.3	2.8
SMILES	NPY-Y1 antag	NPY-Y1 PAM-ag	b-catenin transl	NPY-Y2 PAM-ag	NPY-Y2 antag	MT stabilize HCS
CC1=C(C(=O)c2ccccc2)C(c2ccc(OC(F)F)cc2)NC(=S)N1 (centres undefined)	-2.4	4.2	4.4	-13.5	·	22.4*
O=C(O)/C=C/C(=O)Nc1ccc(OC(F)F)cc1	5.0	15.8	-2.8	10.1	·	5.3
COc1ccccc1NC(=O)CSc1nc2c(sc3ccccc32)c(=O)n1CCN(C)C	6.3	-0.4	·	-7.7	·	4.1
Cc1ccc(C(=O)c2cc([N+](=O)[O-])ccc2N2CCCCC2)c(C)c1	29.8*	-27.8	58.8*	-20.1	21.9*	5.9
N#C/C(=N\Nc1ccccc1)C(N)=S	·	0.9	0.9	2.1	·	·
c1ccc(C[n+]2cccc3c4ccccc4ccc32)cc1	-5.1	12.9	0.8	35.7*	13.2	1.0
COc1ccc(C(=O)c2cc([N+](=O)[O-])ccc2N2CCOCC2)cc1	14.4	3.8	57.1*	-6.5	12.9	6.7
CC(CC(=O)Nc1ncc([N+](=O)[O-])s1)c1ccccc1 (centres undefined)	-2.8	17.1	-1.4	12.9	·	2.7
COc1ccc(Nc2cc(C)c3ccccc3n2)cc1	0.3	21.1	-0.7	18.2	·	1.2
CCN(CC)C(=O)c1cc2c(=O)oc3ccccc3c2s1	0.1	68.7*	2.7	57.9*	2.5	1.6
COc1ccccc1C(=O)N1CCN(c2cccc(C(F)(F)F)c2)CC1	19.0	31.8	87.8*	3.5	9.0	35.0*
C[C@H]1O[C@@H](O[C@H]2[C@@H](O)C[C@H](O[C@H]3[C@@H](O)C[C@H](O[C@H]4CC[C@@]5(C)[C@H](CC[C@@H]6[C@@H]5C[C@@H](O)[C@]5(C)[C@@H](C7=CC(=O)OC7)CC[C@]65O)C4)O[C@@H]3C)O[C@@H]2C)C[C@H](O)[C@@H]1O	49.0*	-87.7	12.5	-22.4	53.4*	8.5
N#C/C(=C\c1ccncc1)c1nc2ccccc2[nH]1	-3.3	-2.6	1.1	15.2	·	5.0
CC1=C(C(=O)Nc2ccc(F)cc2)C(c2ccc(C)o2)C2=C(CC(C)(C)CC2=O)N1 (centres undefined)	1.6	-2.6	-0.8	-1.7	2.5	6.5
COC(=O)C1=C(Nc2cc(Cl)cc(Cl)c2)CSC1	·	-32.3	-1.8	-36.0	·	·
CCOC(=O)C(C)Oc1cccc2c(=O)n(CC(=O)NCc3ccccc3)ccc12 (centres undefined)	·	13.8	50.7*	-6.2	·	·
COc1ccc(-c2nsc(C(=O)N(c3ccc(F)cc3)C(C(=O)NC3CCCC3)c3ccc(OC)cc3)c2N)cc1 (centres undefined)	-0.7	13.6	-1.0	19.0	1.4	3.6
CCOc1cc(/C=C2/SC(=S)N(C)C2=O)ccc1Oc1ccc([N+](=O)[O-])cc1[N+](=O)[O-]	-4.3	6.6	20.8	3.0	·	1.9
Cc1ccc(NC(=O)c2cc(N3CCOCC3)nc3ccccc23)cc1	12.3	-48.2	-5.2	-26.3	4.5	23.9*
Cc1ccc(S(=O)(=O)NCCNc2ccc([N+](=O)[O-])cc2C(F)(F)F)cc1	-12.7	6.9	1.5	34.5*	-7.3	1.5
